The record followed here is ChEMBL document CHEMBL1122760, “Synthesis and biological properties of some cyclic phosphotriesters derived from 2'-deoxy-5-fluorouridine” (1984).

Assay [1] relates to L1210. As to the kind of experiment: Dose inhibiting L1210/Br-dUrd murine leukemia cell proliferation by 50%. In kind it is functional. The following applies: Mus musculus, read-out: ID50 (the source's name). The method, boiled down:
(§1)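 L1210 cells (5×10^4 per well) grown in Eagle's MEM with 10% inactivated fetal calf serum, 2 mM L-glutamine, 0.075% NaHCO3, then exposed to varying test compound concentrations for 48 h at 37 °C in humidified CO2 atmosphere; growth linear over this period. Cells counted by Coulter counter; ID50 = concentration reducing living cell number by 50%.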

Assay [2] deals with L1210. The assay is described as follows: Dose inhibiting L1210/0 murine leukemia cell proliferation by 50% in presence of 5 ug/mL of dThd. To be noted: Mus musculus, read-out: ID50 (the source's name). In kind it is functional.
Assay [3] is described as follows: Ki/Km values of L1210/0 dTMP synthase for the compound was determined.
Assay [4] concerns L1210. As to the kind of experiment: Dose inhibiting L1210/0 murine leukemia cell proliferation by 50% in presence of 125 ug/mL of dUrd. In kind it is functional. To be noted: Mus musculus, read-out: ID50 (the source's name).
The nature of assay [5]: Ratio of ID50 upon addition of dThd to the ID50 upon addition of dUrd against the L1210/0 cell proliferation. In kind it is functional.
Assay [6] is described as follows: Ratio of ID50 for L1210/0 cell growth and ID50 for L1210/BdUrd cell growth. The format is functional.
The test system of assay [7] is L1210. As to the kind of experiment: Dose inhibiting L1210/0 murine leukemia cell proliferation by 50%. In kind it is functional. The following applies: Mus musculus, read-out: ID50 (the source's name). The method, boiled down: as §1
For assay [8], the system named is L1210. As to the kind of experiment: Dose inhibiting L1210/0 murine leukemia cell proliferation by 50% in presence of 500 ug/mL of dCyd. In kind it is functional. The following applies: Mus musculus, read-out: ID50 (the source's name).

In brackets after ≈: the same amount, converted by molar mass.

For `O=c1[nH]c(=O)n([C@H]2C[C@H](O)[C@@H](COP(=O)(O)O)O2)cc1F` [5-FLUORODEOXYURIDYLATE], the IC50 in the assay on L1210 [1] is 2.43 µg/mL (≈ 7.45 µM); with L1210 [2], more than 100 µg/mL; with L1210 [4], 0.044 µg/mL; in the assay on L1210 [7] it was 2 ng/mL (≈ 0.00613 µM). Moreover, the values for the Ratio in assay [3], in assay [5] and in assay [6] were 0.0099, more than 2273 and 1215, respectively.

Turning to `O=c1[nH]c(=O)n([C@H]2C[C@H](O)[C@@H](COP3(=O)OCC(O)CO3)O2)cc1F` (stereo partly drawn), the IC50 in the assay with L1210 [1] was 165 µg/mL (≈ 432 µM); in the assay on L1210 [2], more than 1000 µg/mL; in the assay on L1210 [4], 3.87 µg/mL; with L1210 [8] it was 2.04 µg/mL; with L1210 [7], 320 ng/mL (≈ 0.837 µM). Moreover, the Ratio in assay [3] was more than 60; in assay [5], more than 258; in assay [6], 516.

On to `O=c1[nH]c(=O)n([C@H]2C[C@H](O)[C@@H](COP3(=O)OCCCO3)O2)cc1F`, for which the IC50 in the assay on L1210 [1] was 197 µg/mL (≈ 538 µM); in the assay with L1210 [2] it was more than 100 µg/mL; in the assay with L1210 [4], 13.2 µg/mL; in the assay with L1210 [8] it was 1.38 µg/mL; in the assay with L1210 [7] it was 275 ng/mL (≈ 0.751 µM). Moreover, the Ratio in assay [3] is more than 110; in assay [5], more than 7.58; in assay [6], 716.

On to `O=c1[nH]c(=O)n([C@H]2C[C@H](O)[C@@H](COP3(=O)OCC(F)(F)CO3)O2)cc1F`, for which the IC50 with L1210 [1] turned out to be 2.42 µg/mL (≈ 6.02 µM); with L1210 [2], 270 µg/mL; with L1210 [4], 0.048 µg/mL; in the assay on L1210 [8] it was 0.036 µg/mL; in the assay with L1210 [7], 3 ng/mL (≈ 0.00746 µM). In addition, the values for the Ratio in assay [3], in assay [5] and in assay [6] were more than 110, 5637 and 807, respectively.

For `O=c1[nH]c(=O)n([C@H]2C[C@H](O)[C@@H](CO)O2)cc1F` [FLOXURIDINE], the IC50 was determined as 1.75 µg/mL (≈ 7.11 µM) with L1210 [1], 34 µg/mL with L1210 [2], 0.02 µg/mL in the assay on L1210 [4] and 1 ng/mL (≈ 0.00406 µM) in the assay on L1210 [7]. Also, the Ratio was 66.5 in assay [3], 1700 in assay [5] and 1750 in assay [6].
